These results are taken from the array DNA melting data of Ke et al. (doi:10.1101/2024.01.08.574731).

A short description of series [1]: folding enthalpy; higher = less favourable; fluorescence melt of hairpins on a sequencing array, two-state fit. To be noted: sodium 0.088 M. In a few lines:
(§1)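 Cy3 fluorescence of library hairpins on a sequenced MiSeq flow cell, with annealed Cy3 and quencher oligos, was imaged in 50 mM Na-HEPES pH 8.0, 25 mM NaCl in 2.5 °C steps up to 60 °C. Signals were normalised to pre-quench Cy3 and to control variants. Melting temperature and folding enthalpy came from bootstrapped two-state fits, inverse-variance combined over four replicates. Fitted temperatures were raised by 9.35 °C to match UV melts.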

Series [2] is described as follows: melting temperature; fluorescence melt of hairpins on a sequencing array, two-state fit, raised by 9.35 °C to match UV melts. To be noted: sodium 0.088 M. The method, boiled down: as §1

Take GATTTCGGAAACGAGATC (((.(((....))).))): the folding enthalpy in series [1] was -30 kcal/mol. Also, the Tm in series [2] is 41.6 °C.

Take GATTTGGAAACAAATC ((((((....)))))): the folding enthalpy in series [1] was -40.2 kcal/mol. For the same sequence, in series [2], the Tm was determined as 48.5 °C.

Turning to GATTTGGGAAACCAGATC (((.(((....))).))), in series [1], the folding enthalpy was -35.9 kcal/mol. The Tm in series [2] turned out to be 37.7 °C.

GATTTGGGAAACTAAATC (((((.(....).))))): the folding enthalpy in series [1] was -26.6 kcal/mol. Also, in series [2], the Tm stood at 36.6 °C.

For the sequence GATTTTGGAAACAAAGTC ((.((((....)))).)), in series [1], the folding enthalpy was -27.5 kcal/mol. Moreover, the Tm in series [2] came to 35.3 °C.

Turning to GCAAACGAAAGTTAATGC ((((((....)))..))), the folding enthalpy in series [1] is -14.7 kcal/mol. For the same sequence, the Tm in series [2] was found to be 30.6 °C.

Take GCAAACGAAAGTTCTTGC ((((((....)))..))): in series [1], the folding enthalpy was -10 kcal/mol. The Tm in series [2] was determined as 31.7 °C.

In the case of GCAAACGAAAGTTGTGC ((((((....))).))), in series [1], the folding enthalpy is -22.6 kcal/mol. The Tm in series [2] amounted to 43.4 °C.

As for GCAAACGAAAGTTTTGC ((((((....))).))), in series [1], the folding enthalpy is -28.5 kcal/mol. For the same sequence, the Tm in series [2] is 49.4 °C.

With GCAAACGCGAAAGCGTGC (((..(((....)))))), the folding enthalpy in series [1] is -13.7 kcal/mol. Moreover, the Tm in series [2] is 55.7 °C.

For GCAAAGCGAAAGCAGTGC (((..((....))..))), the folding enthalpy in series [1] is -14 kcal/mol. Besides, the Tm in series [2] was determined as 44.7 °C.

In the case of GCAAAGCGAAAGCGATGC (((..((....))..))), in series [1], the folding enthalpy was -24.4 kcal/mol. In addition, in series [2], the Tm was determined as 61.7 °C.

Regarding GCAAAGGGAAACCCTTGC ((((.((....)).)))), the folding enthalpy in series [1] is -29.5 kcal/mol. Moreover, in series [2], the Tm was 46 °C.

GCAAATGGAAACATTCGC ((.((((....)))).)): the folding enthalpy in series [1] is -28.5 kcal/mol. Besides, in series [2], the Tm is 38.4 °C.

For GCAAATGGAAACGTTTGC (((((.(....).))))), in series [1], the folding enthalpy was -38.1 kcal/mol. For the same sequence, in series [2], the Tm turned out to be 49.6 °C.

As to GCAACAACGAAAGTTTGC (((..(((....)))))), the folding enthalpy in series [1] is -25 kcal/mol. For the same sequence, the Tm in series [2] is 36.1 °C.

With GCAACAGGAAACCGTTGC (((((.(....).))))), the folding enthalpy in series [1] is -43.8 kcal/mol. Also, in series [2], the Tm came to 50.4 °C.

As to GCAACAGGAAACTGTTGC (((((((....))))))), the folding enthalpy in series [1] was -40.3 kcal/mol. Also, the Tm in series [2] is 68.5 °C.

For the sequence GCAACCACGAAAGTGTGC (((..(((....)))))), the folding enthalpy in series [1] is -17.4 kcal/mol. In addition, in series [2], the Tm was determined as 41.7 °C.

In the case of GCAACCGAAAGGTATTGC ((((((....)))..))), the folding enthalpy in series [1] is -18.3 kcal/mol. Further, the Tm in series [2] is 39.9 °C.

For the sequence GCAACCGAAAGGTCGTGC ((((((....)))..))), the folding enthalpy in series [1] is -17.6 kcal/mol. The Tm in series [2] was 38.1 °C.

Turning to GCAACCGAAAGGTGGTGC ((((((....)))..))), the folding enthalpy in series [1] is -20.8 kcal/mol. For the same sequence, in series [2], the Tm is 48.6 °C.

On to GCAACCGAAAGGTTCTGC ((((((....)))..))), for which, in series [1], the folding enthalpy is -14.9 kcal/mol. Besides, the Tm in series [2] was 41.8 °C.

Take GCAACCGGAAACGGTCAC (..((((....))))..): in series [1], the folding enthalpy is -8.88 kcal/mol. Further, in series [2], the Tm worked out at 24.9 °C.

Turning to GCAACGACGAAAGTCTGC (((..(((....)))))), the folding enthalpy in series [1] was -16.6 kcal/mol. Also, the Tm in series [2] amounted to 40.5 °C.

Regarding GCAACGCCGAAAGGCTGC (((..(((....)))))), in series [1], the folding enthalpy is -15.4 kcal/mol. The Tm in series [2] is 47.8 °C.

On to GCAACGCGAAAGCCATGC (((..((....))..))), for which the folding enthalpy in series [1] was -7.42 kcal/mol. Further, the Tm in series [2] was 29.1 °C.

For the sequence GCAACGCGAAAGCCTCGC ((.(.((....)).).)), the folding enthalpy in series [1] is -7.26 kcal/mol. For the same sequence, the Tm in series [2] amounted to 30.9 °C.

Consider GCAACGCGAAAGCGCGGC ((..(((....)))..)), for which the folding enthalpy in series [1] is -14.8 kcal/mol. Moreover, the Tm in series [2] came to 48.1 °C.

Regarding GCAACGGGAAACCATCGC ((.(.((....)).).)), the folding enthalpy in series [1] is -12.5 kcal/mol. For the same sequence, the Tm in series [2] turned out to be 27 °C.

Turning to GCAACGGGAAACCATTGC ((((.((....)).)))), the folding enthalpy in series [1] is -26.8 kcal/mol. Also, the Tm in series [2] came out at 41.5 °C.

For GCAACTCCGAAAGGATGC (((..(((....)))))), the folding enthalpy in series [1] was -19.8 kcal/mol. Further, the Tm in series [2] is 38.1 °C.

In the case of GCAACTCGAAAGAGATGC (((.(((....))).))), the folding enthalpy in series [1] is -40.1 kcal/mol. Further, the Tm in series [2] turned out to be 53.8 °C.

With GCAACTGAAAAGTTGC ((((((....)))))), the folding enthalpy in series [1] was -36.6 kcal/mol. The Tm in series [2] was determined as 62.5 °C.

For GCAACTGGAAACAATTGC ((((.((....)).)))), in series [1], the folding enthalpy is -32.8 kcal/mol. In addition, in series [2], the Tm is 34.5 °C.

For GCAAGAGCGAAAGCTTGC (((..(((....)))))), the folding enthalpy in series [1] is -22.8 kcal/mol. Moreover, in series [2], the Tm was found to be 51.9 °C.
